Source: ChEMBL document CHEMBL1132976, “Biarylcarbamoylindolines are novel and selective 5-HT(2C) receptor inverse agonists: identification of 5-methyl-1-[[2-[(2-methyl-3-pyridyl)oxy]- 5-pyridyl]carbamoyl]-6-trifluoromethylindoline (SB-243213) as a potential antidepressant/anxiolytic agent” (J Med Chem, 2000)
The source made the active and inactive calls. No cut-off for these calls is given here.

Key:
[1] = biological target: T1, 5-hydroxytryptamine receptor 2B (Homo sapiens, UniProt P41595); experiment: Displacement of [3H]5-HT from human 5-hydroxytryptamine 2B receptor expressed in HEK293 cells; compound is insoluble; type: cell-based
In short: (§1)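 Competition binding at human cloned receptors expressed in HEK 293 cells. Radioligands: [3H]ketanserin for 5-HT2A, [3H]5-HT for 5-HT2B, [3H]mesulergine for 5-HT2C. Values are pKi, given as the mean of at least two determinations, each within 0.2 log unit of the mean.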

[2] = biological target: T2, 5-hydroxytryptamine receptor 2C (Homo sapiens) (UniProt P28335); experiment: Displacement of [3H]mesulergine from human 5-hydroxytryptamine 2C receptor expressed in HEK293 cells; compound insoluble; type: cell-based; in short: as §1
T2 sequence (whole entry): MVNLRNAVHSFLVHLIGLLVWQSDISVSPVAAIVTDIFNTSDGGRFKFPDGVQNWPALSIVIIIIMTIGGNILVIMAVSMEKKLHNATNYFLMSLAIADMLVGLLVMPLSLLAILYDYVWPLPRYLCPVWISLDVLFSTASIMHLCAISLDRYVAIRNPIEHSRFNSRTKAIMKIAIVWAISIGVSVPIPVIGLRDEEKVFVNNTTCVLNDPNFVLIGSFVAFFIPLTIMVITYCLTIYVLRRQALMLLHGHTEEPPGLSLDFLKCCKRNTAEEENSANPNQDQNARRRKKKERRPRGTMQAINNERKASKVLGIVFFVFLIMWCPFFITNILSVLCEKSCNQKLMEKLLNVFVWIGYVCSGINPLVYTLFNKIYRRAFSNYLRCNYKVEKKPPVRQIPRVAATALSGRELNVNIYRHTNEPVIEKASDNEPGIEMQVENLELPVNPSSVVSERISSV

[3] = biological target: T3, 5-hydroxytryptamine receptor 2A (Homo sapiens, UniProt P28223); experiment: Displacement of [3H]ketanserin from human 5-hydroxytryptamine 2A receptor expressed in HEK293 cells; compound is insoluble; type: cell-based; in short: as §1
[4] = biological target: T1, 5-hydroxytryptamine receptor 2B; experiment: Displacement of [3H]5-HT from human 5-hydroxytryptamine 2B receptor expressed in HEK293 cells; type: cell-based; in short: as §1
[5] = biological target: Serotonin receptor (2b and 2c) (Homo sapiens) (UniProt P41595+P28335); experiment: Selectivity index determined from the binding affinities of 5-HT2C and 5-HT2B.; type: protein assay
[6] = biological target: Serotonin 2 receptors; 5-HT2a & 5-HT2c (Homo sapiens) (UniProt P28223+P28335); experiment: Selectivity index determined from binding affinities of 5-HT2C and 5-HT2A.; type: protein assay
[7] = biological target: T3, 5-hydroxytryptamine receptor 2A; experiment: Binding affinity towards human cloned 5-hydroxytryptamine receptor 2A in HEK293 cells, using [3H]ketanserin as radioligand.; type: cell-based; in short: as §1
Cytochrome P450 1A2 = biological target: T4, Cytochrome P450 1A2 (Homo sapiens, UniProt P05177); experiment: Inhibition of heterologously expressed human cytochrome P450 1A2.; type: ADME
T4 sequence (P05177 whole entry): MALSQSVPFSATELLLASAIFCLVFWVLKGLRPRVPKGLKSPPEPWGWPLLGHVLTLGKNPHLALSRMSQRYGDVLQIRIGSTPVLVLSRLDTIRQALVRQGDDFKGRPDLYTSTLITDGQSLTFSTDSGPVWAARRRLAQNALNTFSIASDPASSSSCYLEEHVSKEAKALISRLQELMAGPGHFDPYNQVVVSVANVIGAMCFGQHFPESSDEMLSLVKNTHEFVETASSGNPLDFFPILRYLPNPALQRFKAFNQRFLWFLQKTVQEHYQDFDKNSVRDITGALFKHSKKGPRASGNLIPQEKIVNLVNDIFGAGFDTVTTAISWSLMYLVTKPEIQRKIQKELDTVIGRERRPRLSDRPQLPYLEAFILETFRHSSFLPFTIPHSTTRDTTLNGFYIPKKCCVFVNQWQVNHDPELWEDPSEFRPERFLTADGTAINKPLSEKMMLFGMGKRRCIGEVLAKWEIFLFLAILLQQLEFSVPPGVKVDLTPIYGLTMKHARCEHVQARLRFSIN
In short: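 Heterologously expressed human CYP1A2 in an isoform-selective assay. Substrate: caffeine N3-demethylation at 500 µM, at the substrate Km.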

[8] = biological target: T5, 5-hydroxytryptamine receptor 2C (Homo sapiens, UniProt P28335); experiment: Binding affinity towards human cloned 5-hydroxytryptamine receptor 2C in HEK293 cells, using [3H]mesulergine as radioligand.; type: cell-based; in short: as §1
T5 sequence (P28335 whole entry): T2 sequence (whole entry)

Rattus norvegicus [9] = experiment: Dose required to reverse mCPP induced hypolocomotion in rats after oral administration; type: functional
In short: (§2)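 Rat hypolocomotion model. The test compound was given orally, and mCPP was given at 7 mg/kg ip 30 min before the test. ID50 (mg/kg po) is the dose that reverses mCPP-induced hypolocomotion by 50%.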

[10] = biological target: T1, 5-hydroxytryptamine receptor 2B; experiment: Binding affinities towards human cloned 5-hydroxytryptamine 2B receptor in HEK293 cells using [3H]5-HT as radioligand.; type: cell-based; in short: as §1
Rattus norvegicus [11] = experiment: Dose required to reverse mCPP induced hypolocomotion in rats after oral administration; IA=inactive; type: functional, organism-based; in short: as §2
Rattus norvegicus [12] = experiment: Dose required to reverse mCPP induced hypolocomotion in rats after oral administration; NA=inactive; type: functional, organism-based; in short: as §2

T3 sequence (P28223 whole entry): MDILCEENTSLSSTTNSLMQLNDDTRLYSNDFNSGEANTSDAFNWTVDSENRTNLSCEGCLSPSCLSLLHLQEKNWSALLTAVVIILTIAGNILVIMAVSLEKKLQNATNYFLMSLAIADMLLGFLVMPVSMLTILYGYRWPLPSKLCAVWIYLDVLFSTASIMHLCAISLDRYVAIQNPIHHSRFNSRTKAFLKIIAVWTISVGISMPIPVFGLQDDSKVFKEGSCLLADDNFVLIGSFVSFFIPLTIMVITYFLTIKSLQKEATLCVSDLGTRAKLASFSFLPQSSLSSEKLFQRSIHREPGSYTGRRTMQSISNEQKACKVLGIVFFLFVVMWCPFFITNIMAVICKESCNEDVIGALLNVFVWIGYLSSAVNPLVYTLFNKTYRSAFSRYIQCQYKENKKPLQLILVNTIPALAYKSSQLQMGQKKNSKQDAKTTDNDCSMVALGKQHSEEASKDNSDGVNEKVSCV
Serotonin 2 receptors; 5-HT2a & 5-HT2c (Homo sapiens), sequence (P28223 whole entry, looked up, one chain of several): as the sequence (P28223 whole entry) above
T1 sequence (P41595 whole entry): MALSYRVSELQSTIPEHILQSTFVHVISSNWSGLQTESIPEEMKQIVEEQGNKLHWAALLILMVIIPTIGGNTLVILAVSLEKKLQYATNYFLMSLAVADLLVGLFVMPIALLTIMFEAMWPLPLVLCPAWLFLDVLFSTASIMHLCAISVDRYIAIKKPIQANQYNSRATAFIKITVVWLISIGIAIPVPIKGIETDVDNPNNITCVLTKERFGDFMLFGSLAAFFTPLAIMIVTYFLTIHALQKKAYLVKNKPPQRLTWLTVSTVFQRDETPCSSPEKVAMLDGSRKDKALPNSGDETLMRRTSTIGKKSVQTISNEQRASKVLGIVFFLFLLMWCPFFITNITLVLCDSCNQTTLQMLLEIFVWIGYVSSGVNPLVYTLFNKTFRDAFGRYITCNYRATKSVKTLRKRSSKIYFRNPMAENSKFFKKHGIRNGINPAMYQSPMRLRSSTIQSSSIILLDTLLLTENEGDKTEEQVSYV

Log Ki [1]	Log Ki [2]	Log Ki [3]	Ki [4] [nM]	Selectivity [5]	Selectivity [6]	Ki [7] [nM]	IC50 (Cytochrome P450 1A2) [nM]	Ki [8] [nM]	Ki [10] [nM]	SMILES	ED50 (Rattus norvegicus [9]) [mg/kg]	ED50 (Rattus norvegicus [11])	ED50 (Rattus norvegicus [12])
Insoluble	Insoluble	Insoluble	–	–	–	–	–	–	–	COc1cc2c(cc1C(F)(F)F)N(C(=O)Nc1ccc(-c3ccccc3)nc1)CC2	–	–	–
–	–	–	6.31	15	250	100	200	0.398	–	COc1cc2c(cc1C(F)(F)F)N(C(=O)Nc1cncc(-c3cnccc3C)c1)CC2	5	–	–
–	–	–	–	13	320	1000	–	3.16	39.8	COc1cc2c(cc1C(F)(F)F)N(C(=O)Nc1ccc(C(C)(C)C)c(-c3cccnc3)c1)CC2	–	inactive	–
–	–	–	10	2	> 2000	> 10000	7000	5.01	–	COc1cc2c(cc1C(F)(F)F)N(C(=O)Nc1ccc(-c3cccnc3)nc1)CC2	–	–	inactive
